Experimental data as given in ChEMBL document CHEMBL2424605, “Discovery of novel (1S)-(-)-verbenone derivatives with anti-oxidant and anti-ischemic effects” (Bioorg Med Chem Lett, 2013).
Activity calls are given as the source filed them. The calls are words filed in the database; no cut-off is given here.

Legend:
[1] = system: Radical scavenging activity; experiment: Antioxidant activity assessed as inhibition of DPPH-induced free radical generation at 80 uM after 30 mins relative to control; type: functional
Method in brief: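 DPPH scavenging given as % inhibition of DPPH absorbance, with values derived from a standard dose–response curve of vitamin C (0–500 µM). Mean ± SEM, N = 9.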

[2] = Cytotoxicity against Sprague-Dawley rat cortical neurons assessed as cell viability at 10 uM by LDH assay; details: cortical neurone
[3] = Antioxidant activity assessed as AAPH-induced free radical scavenging activity at 25 uM preincubated for 30 mins followed by AAPH induction measured every 5 mins for 9 hrs by ORAC assay relative to vehicle-treated control; type: functional
Method in brief: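 ORAC: area under the fluorescence decay curve (netAUC) expressed as fold change relative to vehicle control. Mean ± SEM, N = 12; trolox included as reference.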

Cortical neurone [4] = experiment: Anti-excitotoxic activity in Sprague-Dawley rat cortical neurons assessed as reduction of NMDA-evoked neuronal injury at 10 uM incubated for 30 mins prior to NMDA induction and maintained during NMDA induction for 15 mins measured after 9 hrs; type: functional
Method in brief: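 Rat cortical neurons exposed to NMDA for 15 min, then incubated 9 h. Compound or MK801 (10 µM) added 30 min before and kept during NMDA. Injury scored as % inhibition of LDH release, given as median with interquartile range; N = 9–18.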

Cortical neurone [5] = experiment: Anti-ischemic activity in Sprague-Dawley rat cortical neurons assessed as reduction of oxygen-glucose deprivation-induced intracellular oxidative stress at 10 uM incubated for 30 mins prior to induction of oxygen-glucose deprivation and maintained during entire period of oxygen-glucose deprivation/reoxygenation measured after 1 hr by H2DCFDA staining-based […] microscopic analysis; type: functional, cell-based
Method in brief: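 Neurons pretreated 30 min before 90 min OGD, with treatment kept through reoxygenation. H2DCFDA loaded 1 h after reoxygenation; intracellular oxidative stress read as rise in fluorescence intensity 2 h later by imaging.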

Cortical neurone [6] = experiment: Anti-ischemic activity in Sprague-Dawley rat cortical neurons assessed as reduction of oxygen-glucose deprivation/reoxygenation-induced neuronal injury at 10 uM incubated for 30 mins prior to induction of oxygen-glucose deprivation and maintained during entire period of oxygen-glucose deprivation/reoxygenation measured after 9 hrs by LDH assay; type: functional
Method in brief: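 Rat cortical neurons given 90 min oxygen-glucose deprivation, then 9 h reoxygenation. Compound, MK801 or trolox (10 µM or indicated concentrations) applied 30 min before OGD and kept through OGD/R. Neuronal injury read by LDH assay; mean ± SEM, N = 24.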

[7] = system: Radical scavenging activity; experiment: Antioxidant activity assessed as inhibition of DPPH-induced free radical generation at 1 to 500 uM after 30 mins relative to control; type: functional
Cortical neurone [8] = experiment: Anti-excitotoxic activity in Sprague-Dawley rat cortical neurons assessed as inhibition of NMDA-induced intracellular calcium uptake at 10 uM incubated for 30 mins prior to NMDA induction measured after 50 secs by fluo-3 AM staining-based […] microscopic analysis; type: functional, cell-based
Method in brief: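 Cultured rat cortical neurons loaded with Fluo-3 AM for 30 min with or without 10 µM compound, then exposed to NMDA. Intracellular free Ca2+ read 50 s after NMDA as fold change in integrated fluorescence density of Ca2+-bound Fluo-3 over basal. Median, interquartile range and min–max reported; N = 4–5; compared with NMDA-treated group.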

Structure (SMILES) | inhibition [1] | Activity [2] | fold change (FC) [3] | Activity (Cortical neurone [4]) | Activity (Cortical neurone [5]) | Activity (Cortical neurone [6]) | inhibition [7] [%] | inhibition (Cortical neurone [8])
COc1ccc(/C=C/C2=CC(=O)[C@H]3C[C@@H]2C3(C)C)cc1 | inactive | Non-toxic | 2.64 |  |  |  |  | 
COc1ccc(/C=C/C2=CC(=O)[C@H]3C[C@@H]2C3(C)C)cc1OC | inactive | Non-toxic | 2.73 |  |  |  |  | 
COc1cc(O)ccc1/C=C/C1=CC(=O)[C@H]2C[C@@H]1C2(C)C | 38.1% | Non-toxic | 7.37 |  |  |  |  | 
CC1=CC(=O)[C@H]2C[C@@H]1C2(C)C [LEVOVERBENONE] | inactive | Non-toxic | 1.19 |  |  |  |  | 
CC1(C)[C@@H]2C[C@H]1C(/C=C/c1ccncc1)=CC2=O | inactive | Non-toxic | 1.56 |  |  |  |  | 
CC1(C)[C@@H]2C[C@H]1C(/C=C/c1ccc(O)cc1)=CC2=O | 19.1% | Non-toxic | 10.7 | Active | inactive | Active |  | 
COc1cc(O)cc(OC)c1/C=C/C1=CC(=O)[C@H]2C[C@@H]1C2(C)C | 55.8% | Non-toxic | 11.5 |  |  |  |  | 
COc1cc(/C=C/C2=CC(=O)[C@H]3C[C@@H]2C3(C)C)cc(OC)c1 | inactive | Non-toxic | 3.14 |  |  |  |  | 
COc1ccc(/C=C/C2=CC(=O)[C@H]3C[C@@H]2C3(C)C)c(O)c1 | 51.2% | Non-toxic | 9.48 | Active |  |  |  | 
CC1(C)[C@@H]2C[C@H]1C(/C=C/c1ccc(F)cc1)=CC2=O | inactive | Non-toxic | 1.81 |  |  |  |  | 
CC1(C)[C@@H]2C[C@H]1C(/C=C/c1cccnc1)=CC2=O | inactive | Non-toxic | 1.59 |  |  |  |  | 
CC1(C)[C@@H]2C[C@H]1C(/C=C/c1ccc(O)c(Br)c1)=CC2=O | 29.4% | Non-toxic | 11.6 |  |  |  |  | 
CC1(C)[C@@H]2C[C@H]1C(/C=C/c1cccc(O)c1)=CC2=O | inactive | Non-toxic | 5.11 |  |  |  |  | 
CC1(C)[C@@H]2C[C@H]1C(/C=C/c1ccc(-c3ccccc3)cc1)=CC2=O | inactive | Non-toxic | 1.85 |  |  |  |  | 
O=C1O[C@H]([C@@H](O)CO)C(O)=C1O |  |  |  |  |  |  | 74 | 
CC1(C)[C@@H]2C[C@H]1C(/C=C/c1ccccn1)=CC2=O | inactive | Non-toxic | 1.63 | Active |  |  |  | 
CC1(C)[C@@H]2C[C@H]1C(/C=C/c1ccc(-n3cccc3)cc1)=CC2=O | inactive | Non-toxic | 6.81 |  |  |  |  | 
C[C@]12N[C@H](Cc3ccccc31)c1ccccc12 [DIZOCILPINE] |  | Non-toxic |  | Active |  | Active |  | 
CC1(C)[C@@H]2C[C@H]1C(/C=C/c1ccc(O)c(O)c1)=CC2=O | 91.6% | Non-toxic | 9.09 | Active | Active | Active |  | 
CC1(C)[C@@H]2C[C@H]1C(/C=C/c1ccccc1)=CC2=O | inactive | Non-toxic | 1.92 |  |  |  |  | 
Cc1c(C)c2c(c(C)c1O)CCC(C)(C(=O)O)O2 (stereo not given) |  |  | 3.11 |  |  |  |  | 
COc1ccc(OC)c(/C=C/C2=CC(=O)[C@H]3C[C@@H]2C3(C)C)c1 | inactive | Non-toxic | 2.25 |  |  |  |  | 
CC1(C)[C@@H]2C[C@H]1C(/C=C/c1ccccc1O)=CC2=O | 4.64% | Non-toxic | 6.84 |  |  |  |  | 
COc1cc(/C=C/C2=CC(=O)[C@H]3C[C@@H]2C3(C)C)cc(O)c1O [SP-8356] | 83.6% | Non-toxic | 6.86 | Active | Active | Active |  | Active
